Results of several laboratories.
Compare with care: the assays were run in different laboratories.
Target: Ephrin type-B receptor 1 (EPHB1, Homo sapiens, UniProt P54762)
One construct used (P54762 18-984): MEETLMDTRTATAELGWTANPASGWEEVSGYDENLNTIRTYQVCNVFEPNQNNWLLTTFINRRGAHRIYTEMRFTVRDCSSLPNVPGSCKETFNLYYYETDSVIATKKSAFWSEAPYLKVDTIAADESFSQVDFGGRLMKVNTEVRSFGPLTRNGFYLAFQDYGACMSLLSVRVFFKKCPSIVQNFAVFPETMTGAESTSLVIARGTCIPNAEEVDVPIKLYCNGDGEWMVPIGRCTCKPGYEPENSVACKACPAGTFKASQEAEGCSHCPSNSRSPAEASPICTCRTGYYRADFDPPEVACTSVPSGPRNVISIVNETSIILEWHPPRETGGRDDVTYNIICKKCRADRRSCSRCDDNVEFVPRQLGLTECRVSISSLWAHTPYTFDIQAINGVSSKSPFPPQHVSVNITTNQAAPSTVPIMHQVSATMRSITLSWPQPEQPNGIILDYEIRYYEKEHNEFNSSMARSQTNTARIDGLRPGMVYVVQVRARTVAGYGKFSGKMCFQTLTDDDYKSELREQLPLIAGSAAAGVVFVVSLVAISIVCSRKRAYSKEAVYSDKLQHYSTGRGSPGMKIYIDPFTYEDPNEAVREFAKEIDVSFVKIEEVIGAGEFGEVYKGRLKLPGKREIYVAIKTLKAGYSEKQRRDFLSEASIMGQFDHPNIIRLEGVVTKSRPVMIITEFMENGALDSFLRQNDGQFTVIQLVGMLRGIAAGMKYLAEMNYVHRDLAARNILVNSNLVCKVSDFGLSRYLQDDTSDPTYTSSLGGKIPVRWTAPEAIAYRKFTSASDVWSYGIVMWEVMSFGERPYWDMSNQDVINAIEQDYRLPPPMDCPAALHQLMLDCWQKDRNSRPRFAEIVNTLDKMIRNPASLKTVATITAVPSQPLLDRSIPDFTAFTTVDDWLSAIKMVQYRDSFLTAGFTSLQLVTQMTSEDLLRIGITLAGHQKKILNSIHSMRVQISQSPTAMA

N[C@H]1CCN(c2nccc(-c3cnn4ncccc34)n2)C1  remaining binding (binding; 1 µM): 100%
COc1cnc(Nc2cccc(S(N)(=O)=O)c2)nc1N1CCN(c2ccccc2)CC1  remaining binding (binding; competition with immobilised ligand; 1 µM): 97%
O=C(NCC1CCOCC1)c1n[nH]cc1NC(=O)c1c(F)cccc1F  remaining binding (binding; competition with immobilised ligand; 1 µM): 100%
O=C(NCCCN1CCOCC1)c1ccc(Nc2nccc(-c3cc4ccccc4s3)n2)cc1  remaining binding (binding; competition with immobilised ligand; 1 µM): 77%
CCS(=O)(=O)c1cc2cc(C[C@](O)(CC(C)(C)c3ccc(F)cc3C(N)=O)C(F)(F)F)[nH]c2cn1  remaining binding (cell-free assay; competition with immobilised ligand; 1 µM): 86%
C[C@@H]1CCN(c2nccc(-c3cnn4ncccc34)n2)C1  remaining binding (binding; 1 µM): 97%
c1ccc(N2CCN(Cc3nc4ccccc4[nH]3)CC2)nc1  remaining binding (cell-free assay; competition with immobilised ligand; 1 µM): 100%
C[C@@H](c1ccc(-n2cnc3c(N)ncnc32)cc1)N1CCc2nn(C)c(Cc3ccccc3)c2C1=O  remaining binding (binding; competition with immobilised ligand; 0.1 µM): 70%
Nc1cnc(N2CCc3cc(S(=O)(=O)Nc4c(F)cc(Cl)cc4F)cc(N4CCCC4=O)c32)nc1  remaining binding (cell-free assay; competition with immobilised ligand; 1 µM): 92%
O=C(c1ccc(Nc2nccc(-c3cc4ccccc4s3)n2)cc1)N1CCC(N2CCCC2)CC1  remaining binding (binding; competition with immobilised ligand; 1 µM): 47%
CN(C)c1nccc(-c2cnn3ncccc23)n1  remaining binding (binding; 1 µM): 100%
O=C(NCCCN1CCOCC1)c1ccc(Nc2ncc(Cl)c(-c3ccc(Cl)s3)n2)cc1  remaining binding (binding; competition with immobilised ligand; 1 µM): 58%
CO[C@@H](C)c1c(Nc2ccc([C@H](N(C)C(=O)C3CCS(=O)(=O)CC3)C(F)(F)F)cc2)cnc2cc(Cl)nn12  remaining binding (cell-free assay; competition with immobilised ligand; 1 µM): 86%
CCN1CCN(Cc2ccc(C(=O)Nc3ccc(C)c(Oc4ccc5c(c4)CC(=O)N5)c3)cc2C(F)(F)F)CC1  remaining binding (binding; competition with immobilised ligand; 1 µM): 100%
Cc1cnn2ncc(-c3ccnc(N(C)C)n3)c2c1  remaining binding (binding; 1 µM): 100%
CN1CCN(c2cnc3c(C4CCN(C(=O)c5ccc(OC(F)(F)F)cc5N)CC4)ncnc3c2)CC1  remaining binding (cell-free assay; competition with immobilised ligand; 1 µM): 100%
c1cnn2ncc(-c3ccnc(N4CCC45COC5)n3)c2c1  remaining binding (binding; 1 µM): 100%
O=C(O)c1cc(-c2ccc(C3CCNCC3)cc2)c2ccc(-c3ccc(C(F)(F)F)cc3)cc2c1  remaining binding (cell-free assay; competition with immobilised ligand; 1 µM): 100%
CNC(=O)[C@@H]1CC[C@@H](n2c(-c3ccc4cnccc4c3)nc3ccc(C(=O)NCc4cccc(C(N)=O)c4)cc32)C1  remaining binding (binding; competition with immobilised ligand; 1 µM): 100%
CN(c1nccc(-c2cnn3ncccc23)n1)C1CC1  remaining binding (binding; 1 µM): 100%
